The EternaBench riboswitch data

Test system: MS2 coat protein
Test: apparent Kd, MS2 coat protein; higher = weaker binding; RNA-MaP array; FMN 200 µM where present
In short: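 Each design was made on Illumina sequencing-chip clusters by stalled E. coli RNA polymerase and titrated with SNAP-549-labelled MS2 coat protein from 0.7 or 1.5 nM, doubling to 3 µM, in the absence and then the presence of constant ligand. The buffer was 100 mM Tris-HCl pH 7.5, 80 mM KCl, 4 mM MgCl2, BSA, DTT, yeast tRNA and Tween-20. The apparent Kd is the median of filtered per-cluster fits of binding curves, with green signal normalised to red-channel RNA signal and control-cluster median Fmax.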

[1] = designed as: ON switch for flavin mononucleotide, no ligand
[2] = ligand present: flavin mononucleotide, designed as: ON switch for flavin mononucleotide
[3] = designed as: OFF switch for flavin mononucleotide, no ligand
[4] = ligand present: flavin mononucleotide, designed as: OFF switch for flavin mononucleotide

| Sequence | apparent Kd [1] | apparent Kd [2] | apparent Kd [3] | apparent Kd [4] |
| --- | --- | --- | --- | --- |
| ACAUGAGGAUCACCCAUGUUCACAUAGGAUAUUGAUUUUAUUGGUUUUAGAAUAGUAAUUAAACUCAAGAAGGAUGCCAGUUGU | 10.7 nM | 8.78 nM | – | – |
| AAAUUGCUAGAGGAUAUCGGAUAGGAUUUAUUGCGAGAAGGCUGGACAUGAGGAUCACCCAUGUUCUGUUGGGA | – | – | 23.9 nM | 36.6 nM |
| UGAUCUAUGUAGAAGGCCCAUAUCUAUAUUUAGGGAGGAUAUACAUGAGGAUCACCCAUGUAUAGAGCUAGUGGACUAGUCACC | – | – | 20.9 nM | 47.1 nM |
| UUAGAAUUUGCAGGAUAUUGUAUUUUAUUACAUCAAGAAGGGCAUUACAUGAGGAUCACCCAUGUUAACAUGGUUAUAAAUUUU | – | – | 94.8 nM | 29.5 nM |
| ACAUGAGGAUCACCCAUGUGAGGAUCUCCCAUGUUAUAUUUCAGAAGGCUCGUGUGUUUGAUGAGAGAGGAUAUGGAAUAUACG | – | – | 73.7 nM | 49.7 nM |
| UAGUGCGUUAGAGGAUAUUCUAAAUAAAAUAAUAAGACAUGAGGAUCACCCAUGUAUGUACAUGGGAAGAAGGCUGAUGUGCUA | 573 nM | 42.9 nM | – | – |
| GUAGCAUAAUCAGGAUAUUCAGAGAAUAAAUAAACAUGAGGAUCACCCAUGUGGCGAAAGCCUAGGGAGAAGGGAUAAUGCUAC | 118 nM | 24.8 nM | – | – |
| UACUAUAAGGAGGAUAUCGUAUCGGAAACGAUACGAGAAGGCUUAACAUGAGGAUCACCCAUGUUCUUCAAUAA | – | – | 16.6 nM | 18.3 nM |
| UCGUAUAAGGGCAUUACACAUGAGGAUCACCCAUGUACGUUAGAGGAUAUGCAUUCCAGUCGAACGUAGAAGGUUAGAGAAGGG | – | – | 307 nM | 268 nM |
| CGGCACGCAGGAUAUGCCUUUGAGUACAUGAGGAUCACCCAUGUCUUCACCCUCAUUAGGGCAGAAGGGCGAUAUC | – | – | 24.4 nM | 32.2 nM |
| ACAUACUCUCGAGGAUAUCGUAUGGAAAAGAAACGAGAAGGCGAAUGUUAAUUUCUAAUACAUGACAUGAGGAUCACCCAUGUA | 30.4 nM | 27.3 nM | – | – |
| AGCUACGUUUCGUAGCAGCUAGGUGAGGAUAUCCACUCGACAUGAGGAUCACCCAUGUAAACAUGGGAGAAGGCGCCUAGAAAG | 84.9 nM | 10.6 nM | – | – |
| CAUAUACAUGAGGAUCACCCAUGUUAGGAUAUGUUUUAACCGCGCGCAGGGUUAGUUGGCAGAAGGGAUCUGGG | – | – | 31.4 nM | 39 nM |
| CUUUUGUGAGGAUAUUAUUAGUAAAUAAAUAAAAUUACUACUGAGAAGGCACAUGAGGAUCACCCAUGUUCCUC | – | – | 24.3 nM | 108 nM |
| AGUAGAUCAGGAUAUACGUAAAUGGUAAUUAUGUAACUUAUACAUGAGGAUCACCCAUGUAGAAGGGAUCUACA | – | – | 19.4 nM | 51.9 nM |
| GCGCAGCCGGGUGAGGAUAUCGGUGGUAAAACAUGAGGAUCACCCAUGUCCGAAGCUCGGACUUCCGAGAAGGCGCCCAGCUGCA | 115 nM | 14.4 nM | – | – |
| UCCGACCUAGGAUAUACCUGGGCCGCCUCGUGUUAUCACCUACAUGAGGAUCACCCAUGUAGAAGGAGGACGGU | – | – | 46.7 nM | 64.1 nM |
| AAAAAACAUGAGGAUCACCCAUGUGAGGAUAUGUAUAUCCCUAAAAAAGUGUGGGACUACAGAAGGCACUUGGA | – | – | 79.7 nM | 207 nM |
| GUCAGCUCGUGAGGAUAUACAUGUGCUGGAUACAGCACUAAUAGAAUCACAUGAGGAUCACCCAUGUAGAAGGCACGAGCUGAU | – | – | 17.6 nM | 39.4 nM |
| UUUUACUAGUAAGGAUAUACUAGCGAUUAGCUUGUAGAAGGUGCAGUCUUAUGUAUAACAUGUUAACAUGAGGAUCACCCAUGU | 125 nM | 37.6 nM | – | – |
| UGCAUCAAUGAAGGAUAUCUAUGUCCAACAUGAGGAUCACCCAUGUUGAGGAUUACCUAUGUGUAGGAGAAGGUCAAUAUAACU | 6.67 nM | 6.12 nM | – | – |
| UUUACGAAAGUCGAACGAUGUAGCAGAAGGACAUGAGGAUCACCCAUGUCAGCUGUAACAGCCAUGUAGGAUAUGCUACAUUUU | – | – | 5.37 nM | 6.12 nM |
| AAAGAUGGAGGAUAUACAUGAGGAUCACCCAUGUAGAAAAAAAAUUGGGAAAAAGAAAGUAGAAGGCCAAAAAA | – | – | 41 nM | 91.1 nM |
| UGUGUUAUCGGAGGAUAUCGAUAUCAAACAUGAGGAUCACCCAUGUUGAGGAUCACACAUGUCCACGAGAAGGCCGACGUAGUG | 7.12 nM | 7.23 nM | – | – |
